From PubChem BioAssay
Shown are actives, neighbours in structure and some others; about 3.1% of the full set was active somewhere.
HSF1 inh – HSF1 inhibition | hit rate 0.77% among 300,000 | AID 2098 | NIH3T3-HGL HSE-luciferase, MG132-induced, luminescence 8 h; stronger effect = lower value | activity change, negative = inhibition, % at 7.5 µM (by protocol);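 active = more than half of replicate wells show activity change below -50%, luminescence cut by over half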;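 also: luciferase reports HSF-1 transcriptional activity via heat shock element; 0% = median of DMSO wells and -100% = zero luminescence signal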
Tb hexokinase – blocks Trypanosoma brucei hexokinase 1 activity; recombinant TbHK1, G6PDH-coupled NADH A340; inhibition, % at 10 µM; hit rate 0.11% among 220,000; AID 1430;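 active = inhibition of 50% or more in the single-dose primary screen; inactive = inhibition below 50%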
HSF-1 act – increases HSF-1 driven luciferase reporter signal; NIH3T3-HGL HSF-1 luciferase reporter, MG132, 8 h; 100% = twice DMSO control signal; activation, % at 9 µM; hit rate 1.7% among 300,000;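 active = mean replicate activation of at least 50% with a set share of replicates each reaching 50%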;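 also: 0% = median of the neutral control wells and 100% = twice that signal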
HSP90 inh – blocks HSP90-mediated luciferase refolding in reticulocyte lysate; inhibition, % at 5.6 µM; Rabbit reticulocyte lysate, luciferase refolding luminescence, 3 h; hit rate 0.91% among 290,000; AID 1789;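 active = inhibition above the screen-wide mean plus 3 SD, computed separately per campaign, cut at about 16% in these data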;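 also: 0% = DMSO wells and 100% = 60 µM geldanamycin wells; inhibitors lower the luminescence because luciferase stays unfolded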
Hsp70 activator – Hsp70 transcriptional activation, primary screen; HeLa Hsp70 promoter luciferase reporter, luminescence; scaled: vehicle 0, proteasome-inhibitor control 100%; activation, % at 10 µM; hit rate 0.04% among 200,000; AID 1203;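 active = activation above the mean across all tested compounds plus 3 SD, cutoff set per campaign, cut at about 5.5% in these data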;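 also: 100% = MG132 at 30 µM as the positive control and 0% = DMSO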
HKDC1 inhibitor – inhibitors of human hexokinase HKDC1; inhibition, % at 20 µM; recombinant HKDC1, G6PDH/diaphorase resazurin coupled fluorescence; Q2TB90; AID 493160; hit rate 0.16% among 340,000;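 active = inhibition above about 35% when tested at 20 µM, limit read from the data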;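 also: plate controls were DMSO wells with enzyme for no effect and DMSO wells lacking enzyme for full effect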
Target sequence (Q2TB90 whole entry, looked up): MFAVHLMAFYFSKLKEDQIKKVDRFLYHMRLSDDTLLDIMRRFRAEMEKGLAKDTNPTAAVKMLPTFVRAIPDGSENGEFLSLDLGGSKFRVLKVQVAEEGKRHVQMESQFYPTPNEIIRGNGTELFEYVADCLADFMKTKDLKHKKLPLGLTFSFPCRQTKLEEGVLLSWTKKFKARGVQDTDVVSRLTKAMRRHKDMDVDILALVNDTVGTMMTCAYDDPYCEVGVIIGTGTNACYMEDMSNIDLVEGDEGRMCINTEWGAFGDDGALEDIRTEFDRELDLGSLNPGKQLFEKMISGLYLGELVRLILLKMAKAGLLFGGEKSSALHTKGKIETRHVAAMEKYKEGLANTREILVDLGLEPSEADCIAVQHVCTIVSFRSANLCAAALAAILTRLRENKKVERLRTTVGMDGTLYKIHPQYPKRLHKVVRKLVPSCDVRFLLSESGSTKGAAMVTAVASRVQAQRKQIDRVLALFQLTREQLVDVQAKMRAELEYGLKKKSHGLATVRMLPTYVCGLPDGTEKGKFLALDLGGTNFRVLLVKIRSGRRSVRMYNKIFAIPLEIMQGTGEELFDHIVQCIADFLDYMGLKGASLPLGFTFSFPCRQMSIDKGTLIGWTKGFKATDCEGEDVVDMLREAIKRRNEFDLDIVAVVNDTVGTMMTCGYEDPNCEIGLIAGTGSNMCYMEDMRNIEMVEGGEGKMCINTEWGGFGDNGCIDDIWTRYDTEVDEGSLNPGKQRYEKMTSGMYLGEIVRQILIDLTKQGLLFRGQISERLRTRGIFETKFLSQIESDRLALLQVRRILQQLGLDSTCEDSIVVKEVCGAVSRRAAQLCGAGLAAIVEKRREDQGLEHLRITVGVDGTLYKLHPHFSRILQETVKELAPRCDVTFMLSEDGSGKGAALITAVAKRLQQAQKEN
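Assay system: recombinant HKDC1 hexokinase; detection: coupled resazurin fluorescence, excitation 525 nm, emission 613 nm; benchmarks: DMSO-plus-enzyme-mix negative control, buffer-substituted positive control; compound dosing: single 20 µM dose; schedule: 90 min at room temperature in dark; also added: glucose plus 1 mM ATP as hexokinase substrates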
Active calls of the source: *; · = no result given.

SMILES | HSF1 inh | Tb hexokinase | HSF-1 act | HSP90 inh | Hsp70 activator | HKDC1 inhibitor
Cc1cc(C(=O)CN2C(=O)NC3(CCCCC3)C2=O)c(C)n1Cc1ccco1 | 44 | -4 | 89* | -2 | 0 | -5
Cc1c(Cl)cccc1Nc1nc(N)nc(CSc2nc3ccccc3s2)n1 | 9 | -5 | 12 | -2 | 0 | 20
O=C1CCC(=O)N1CNc1ccccn1 | -70* | -3 | -77 | -2 | 0 | -2
CCC(=O)N1c2ccc(S(=O)(=O)CCC(=O)N3CCN(c4ccccc4F)CC3)cc2CC1C (centres undefined) | -3 | · | -3 | 3 | · | -2
COc1ccc(Nc2ncnc3c2c(C)c(C)n3CCCN(C)C)cc1 | -54* | · | -52 | 7 | · | -5
O=C(N/N=C/c1ccccc1)c1ccc2c(c1)OCO2 | 10 | · | 26 | 16* | · | -7
O=C1NC(c2cccc(OCc3ccccc3)c2)Nc2ccccc21 (centres undefined) | · | · | · | · | · | -2
COCCCn1c(C(=O)NC2CCCCC2C)cc2c(=O)n3cccc(C)c3nc21 (centres undefined) | 39 | · | 71* | -4 | · | 0
CCOC(=O)c1sc(=NC(=O)c2cccc(OC)c2)n(C)c1C | 22 | -9 | 34 | 3 | 0 | -1
Cc1ccc(Cn2c(=O)sc3ccccc3c2=O)cc1 | 5 | 1 | 6 | 0 | 0 | -5
COC(=O)[C@@H](Cc1c[nH]c2ccccc12)NC(=O)c1ccc2c(c1)OCO2 | 30 | · | 70* | 10 | · | -1
COc1ccc(NS(=O)(=O)c2ccc3ccccc3c2)c2ncccc12 | 311 | · | 393* | 11 | · | 1
Cc1cccc(NC(=O)C2SC(=Nc3c(C)cccc3C)C(C(=O)N3CCOCC3)=C2N)c1 (centres undefined) | -72* | -18 | -71 | 1 | 0 | -5
CC(C)C[C@H](NC(=O)N1CCn2c1nc1ccccc12)C(=O)NCC1CCCO1 (some centres undefined) | 0 | · | 2 | 0 | · | 4
CCC(Oc1ccc(Br)cc1Cl)C(=O)Nc1nnc(C2CC2)s1 (centres undefined) | 1 | · | -5 | 3 | · | 1
Cc1ccc(NC(=O)c2ccc3nc[nH]c3c2)c(O)c1 | 18 | -2 | 66* | -1 | 0 | -4
COCCn1c(C)cc(C2=NNC(=Nc3ccc(OC)cc3)SC2)c1C | -2 | -19 | -21 | 4 | 0 | -21
N#CC1=C(N)Oc2cc(N)ccc2C1c1ccc(Cl)cc1 (centres undefined) | 5 | · | 23 | -5 | · | 4
COc1ccc2c(c1)oc(=O)c1c3ccccc3[nH]c21 | 21 | -6 | 71* | 2 | 0 | 3
O=[N+]([O-])c1ccc(-c2nc(-c3ccncc3)no2)cc1 | 31 | -9 | 65* | 1 | · | -3
O=C(Nc1nccs1)C(=O)c1c[nH]c2ccccc12 | 13 | -18 | 51* | 0 | 0 | -2
CC(C)(CNCc1ccccc1)NS(=O)(=O)c1ccc(Cl)cc1 | · | · | · | · | · | -3
CCN(C(=O)c1ccc2c(SCC(=O)O)c3c(nc2c1)CCC3)c1cc(Cl)ccc1OC | -73* | · | -79 | -2 | · | 0
CCC1Sc2ccc(S(=O)(=O)Nc3ccc(OC)cc3)cc2NC1=O (centres undefined) | -56* | · | -66 | 4 | · | 3
Nn1c(-c2cccs2)nc2sc3c(c2c1=O)CCCC3 | 44 | -17 | 70* | -1 | 0 | -3
SMILES | HSF1 inh | Tb hexokinase | HSF-1 act | HSP90 inh | Hsp70 activator | HKDC1 inhibitor
CS(=O)(=O)N(CC(=O)N1CCCC1)Cc1ccc(Cl)c(Cl)c1 | 5 | · | 13 | 1 | · | -4
CC(=O)c1c(C)[nH]c(C(=O)Nc2nc(-c3ccc(Cl)cc3)cs2)c1C | 9 | -7 | 39 | -5 | 0 | 0
Cc1ccccc1C(=O)NCCCNC(=O)c1ccccc1C | -4 | · | 15 | · | · | -4
COc1cccc(C(=O)NCCOc2cc(C)cc(C)c2)c1 | -12 | 3 | -8 | -6 | 0 | -8
COc1ccc(C2=NN(C(C#N)c3ccc(OC)cc3)C(c3ccccc3)C2)cc1 (centres undefined) | 42 | -11 | 64* | 4 | 0 | 0
CCCC12CN3CC(C)(CN(C1)C3c1cccs1)C2=O (centres undefined) | 44 | -2 | 62* | 2 | · | -5
CCc1nc2ccc(C(=O)N(C)CC(=O)Nc3ccc(F)c(F)c3F)cc2nc1CC | · | · | · | · | · | -2
CCOC(=O)Cc1cnc(NC(=O)c2ccccc2)s1 | -54* | -1 | -59 | -1 | 0 | -6
COC(=O)c1nnn(CC(=O)NC(=O)Nc2ccc(F)cc2)c1C(=O)OC | 5 | 0 | 55* | -2 | 0 | -10
O=C(CSc1nc2ncccc2[nH]1)c1cccc([N+](=O)[O-])c1 | 28 | 1 | 66* | 2 | 0 | 3
COc1cc(OC)cc(C(=O)NNS(=O)(=O)c2ccc(F)cc2)c1 | -6 | · | -9 | 1 | · | 2
O=C(Nc1ccccc1)OCCOc1ccc(Cl)cc1Cl | · | · | · | · | · | 4
COc1ccc(C(=O)NC2CC2)cc1OC1CCN(Cc2ccc(F)cc2Cl)CC1 | 3 | · | 2 | -3 | · | -2
COc1c2c(c(CCC(=O)O)c3c1C=CC(C)(C)O3)OC(C)(C)C=C2 | · | · | · | · | · | -7
O=[N+]([O-])c1cccc(-c2ccc(C(=S)N3CCOCC3)o2)c1 | 49 | -13 | 79* | 1 | 0 | 3
CCC(=O)Nc1cccc(C(=O)c2ccccc2)c1 | 14 | -2 | 11 | -3 | 0 | -6
CCOc1cc(CNCC2CCCN2CC)cc(Cl)c1OC (centres undefined) | -74* | 2 | -81 | 1 | 0 | -5
CC1=C(Sc2nc3ccccc3[nH]2)C(=O)NC(C)(C)C1 | 14 | -2 | 60* | 3 | 0 | -3
O=C(COc1ccc(Cc2ccccc2)cc1)c1ccc(F)cc1 | 26 | 6 | 22 | 4 | 0 | 1
Cc1ccc2sc(N(CCCN(C)C)C(=O)CCS(=O)(=O)c3ccccc3)nc2c1C | 75 | · | 111* | 1 | · | 0
CCN(CC)S(=O)(=O)c1ccc(NC(=O)c2ccc(N3CCCC3=O)cc2)cc1 | · | · | · | · | · | 0
Cc1ccc(CNC(=O)C(=O)NCC2OCCCN2S(=O)(=O)c2ccc(F)cc2)cc1 (centres undefined) | -3 | · | 2 | -4 | · | -4
COC(CNC(=O)c1ccc2c(c1)ncn2C1CCCCCC1)OC | 3 | · | 10 | -2 | · | -2
COc1cc(/C=N/Nc2nc3ccccc3[nH]2)ccc1O | 333 | -54 | 344* | -3 | 0 | 8
CC(=O)N1CCn2c3ccc(C)cc3c3cccc1c32 | 36 | -1 | 65* | -2 | 0 | 3
SMILES | HSF1 inh | Tb hexokinase | HSF-1 act | HSP90 inh | Hsp70 activator | HKDC1 inhibitor
COC(CNC(=O)C(=O)NCC1CCCN1S(=O)(=O)c1cccs1)OC (centres undefined) | -7 | · | -7 | · | · | -3
O=C1c2cccc3cccc(c23)C(=O)N1CCN1CCN(CC(O)COCc2ccc(Cl)cc2)CC1 (centres undefined) | 40 | -24 | 73* | -1 | 0 | -14
CCOC(=O)C1(CCCc2ccccc2)CCN(C(=O)c2cc(C)nn2CC)CC1 | -1 | · | 9 | -1 | · | -5
O=C(Cc1nc2ccccc2[nH]1)c1ccc(Br)cc1 | 49 | 0 | 101* | 4 | 0 | -22
Cn1cnc([N+](=O)[O-])c1S(=O)(=O)c1cccc(Cl)c1 | 41 | -4 | 56* | 7 | 0 | 4
CN(C(=O)c1ccccc1C(=O)OCC(=O)Nc1ccccc1)c1ccccc1 | · | · | · | · | · | -5
COc1ccc2nc(SC)c(C#N)cc2c1 | 96 | -1 | 143* | 1 | 1 | -4
